Measured values as given in ChEMBL document CHEMBL3351600, “Sulfur, selenium and tellurium pseudopeptides: synthesis and biological evaluation” (Bioorg Med Chem, 2014).
pIC50: −log10 of the molar value.

What was measured:
DU-145 = experiment: Growth inhibition of human DU145 cells after 48 hrs; assay type: functional; conditions: DU-145, 48 h
Method in brief: (§1)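 NCI-60 human tumour cell line panel screen run at the US National Cancer Institute under its standard cytotoxicity protocol. It covers leukaemia, NSCLC, colon, CNS, melanoma, ovarian, renal, prostate and breast lines. An initial single-dose test was followed by five-dose testing with 48 h compound exposure.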

NCI-H322M = experiment: Growth inhibition of human NCI-H322M cells after 48 hrs; assay type: functional; conditions: read-out: pLC50 (the source's name) (converted); method in brief: as §1
MDA-MB-435 = experiment: Growth inhibition of human MDA-MB-435 cells after 48 hrs; assay type: functional; conditions: MDA-MB-435, 48 h; method in brief: as §1
MCF7 [1] = experiment: Cytotoxicity against human MCF7 cells assessed as cell viability after 24 hrs incubation by MTT assay; assay type: functional, cell-based; conditions: MCF7, 24 h
Method in brief: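 Cell lines came from DSMZ; primary human fibroblasts served as non-cancer controls. Cells were grown in medium with 10% FCS, seeded at 50,000 cells/ml, and grown 2 days at 37 °C, 10% CO2. Serial dilutions were then added for 24 h. MTT (final 0.5 mg/ml) was added for 2 h. Formazan was pelleted, PBS-washed, dissolved in isopropanol/0.4% HCl and read at 590 nm. Two parallel experiments were run. IC50 was taken as the concentration giving 50% of untreated-control absorbance.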

KM12 = experiment: Growth inhibition of human KM12 cells after 48 hrs; assay type: functional; conditions: KM12, 48 h; method in brief: as §1
[2] = Growth inhibition of human OVCAR8 cells after 48 hrs; assay type: functional; conditions: OVCAR-8, 48 h; method in brief: as §1
[3] = Growth inhibition of human UACC62 cells after 48 hrs; assay type: functional; conditions: UACC-62, 48 h
Method in brief: (§2)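 Run by the NCI 58-cell-line screen under its standard cytotoxicity protocol. Compounds were first tested at a single dose, then at five doses. Cells were exposed to compound for 48 h.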

HL-60(TB) = experiment: Growth inhibition of human HL-60(TB) cells after 48 hrs; assay type: functional; conditions: HL-60, 48 h; method in brief: as §1
Saccharomyces cerevisiae = experiment: Antimicrobial activity against Saccharomyces cerevisiae assessed as inhibition at 20 ug/6 mm disk after 1 to 2 days by agar diffusion assay; assay type: functional
Method in brief: (§3)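 Standard agar diffusion: 6-mm paper disks loaded with 20 µg of compound were placed on inoculated plates. Inhibition-zone diameter (mm) was read after 1 and 2 days of growth.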

SN12C = experiment: Growth inhibition of human SN12C cells after 48 hrs; assay type: functional; method in brief: as §2
MCF7 [4] = experiment: Growth inhibition of human MCF7 cells after 48 hrs; assay type: functional; conditions: MCF7, 48 h; method in brief: as §1
MDA-MB-468 = experiment: Growth inhibition of human MDA-MB-468 cells after 48 hrs; assay type: functional; conditions: MDA-MB-468, 48 h; method in brief: as §1
[5] = Growth inhibition of human RPMI8226 cells after 48 hrs; assay type: functional; conditions: RPMI-8226, 48 h; method in brief: as §1
U-251 = experiment: Growth inhibition of human U251 cells after 48 hrs; assay type: functional; conditions: U-251, 48 h; method in brief: as §2
Escherichia coli = experiment: Antimicrobial activity against Escherichia coli tolC assessed as inhibition at 20 ug/6 mm disk after 1 to 2 days by agar diffusion assay; assay type: functional; method in brief: as §3
SK-MEL-28 = experiment: Growth inhibition of human SK-MEL-28 cells after 48 hrs; assay type: functional; conditions: SK-MEL-28, 48 h; method in brief: as §1
[6] = Growth inhibition of human UO31 cells after 48 hrs; assay type: functional; conditions: UO-31, 48 h; method in brief: as §2
MDA-MB-231 = experiment: Growth inhibition of human MDA-MB-231 cells after 48 hrs; assay type: functional; conditions: MDA-MB-231, 48 h; method in brief: as §1
[7] = Lipophilicity, log K of the compound by HPLC analysis
Klebsiella pneumoniae = experiment: Antimicrobial activity against Klebsiella pneumoniae assessed as inhibition at 20 ug/6 mm disk after 1 to 2 days by agar diffusion assay; assay type: functional; method in brief: as §3
NCI-H23 = experiment: Growth inhibition of human NCI-H23 cells after 48 hrs; assay type: functional; conditions: NCI-H23, 48 h; method in brief: as §1
[8] = Growth inhibition of human COLO205 cells after 48 hrs; assay type: functional; conditions: COLO 205, 48 h; method in brief: as §1
CAKI-1 = experiment: Growth inhibition of human CAKI-1 cells after 48 hrs; assay type: functional; conditions: CAKI-1, 48 h; method in brief: as §1
NCI-H460 = experiment: Growth inhibition of human NCI-H460 cells after 48 hrs; assay type: functional; conditions: NCI-H460, 48 h; method in brief: as §1
Pseudomonas aeruginosa = experiment: Antimicrobial activity against Pseudomonas aeruginosa assessed as inhibition at 20 ug/6 mm disk after 1 to 2 days by agar diffusion assay; assay type: functional; method in brief: as §3
[9] = Growth inhibition of human PC3 cells after 48 hrs; assay type: functional; conditions: PC-3, 48 h; method in brief: as §1
SF-268 = experiment: Growth inhibition of human SF268 cells after 48 hrs; assay type: functional; conditions: SF-268, 48 h; method in brief: as §1
HOP-62 = experiment: Growth inhibition of human HOP62 cells after 48 hrs; assay type: functional; conditions: HOP-62, 48 h; method in brief: as §1
[10] = Growth inhibition of human MOLT4 cells after 48 hrs; assay type: functional; conditions: MOLT-4, 48 h; method in brief: as §1
[11] = Growth inhibition of human HCT116 cells after 48 hrs; assay type: functional; conditions: HCT-116, 48 h; method in brief: as §1
M14 = experiment: Growth inhibition of human M14 cells after 48 hrs; assay type: functional; conditions: M14, 48 h; method in brief: as §1
[12] = read-out: pLC50 (the source's name) (converted)

COc1ccc(N(CC(=O)NCCC[Te]c2ccccc2)C(=O)c2ccccc2)cc1
GI50 (DU-145): 3.89 µM | LC50 (DU-145): 64.6 µM | TGI (DU-145; read-out: pTGI (converted)): 13.8 µM | CC50 (NCI-H322M): > 100 µM | GI50 (MDA-MB-435): 8.13 µM | CC50 (MDA-MB-435; [12]): > 100 µM | TGI (MDA-MB-435; read-out: pTGI (converted)): 30.2 µM | pIC50 (MCF7 [1]): 4.57 | GI50 (KM12): 3.16 µM | CC50 (KM12; [12]): 46.8 µM | TGI (KM12; read-out: pTGI (converted)): 11.7 µM | GI50 [2]: 3.02 µM | LC50 [2]: > 100 µM | TGI ([2]; read-out: pTGI (converted)): 8.13 µM | GI50 [3]: 2.51 µM | CC50 [3, 12]: 43.7 µM | TGI ([3]; read-out: pTGI (converted)): 7.59 µM | GI50 (HL-60(TB)): 2.14 µM | CC50 (HL-60(TB); [12]): > 100 µM | TGI (HL-60(TB); read-out: pTGI (converted)): 5.75 µM | diameter of the inhibition zone (DIZ) (Saccharomyces cerevisiae): 0 mm | GI50 (SN12C): 2.69 µM | LC50 (SN12C): > 100 µM | TGI (SN12C; read-out: pTGI (converted)): 8.51 µM | GI50 (MCF7 [4]): 3.16 µM | LC50 (concentration killing 50% of cells) (MCF7 [4]): 75.9 µM | TGI (MCF7 [4]; read-out: pTGI (converted)): 10.7 µM | GI50 (MDA-MB-468): 4.27 µM | LC50 (MDA-MB-468): 56.2 µM | TGI (MDA-MB-468; read-out: pTGI (converted)): 17.8 µM | GI50 [5]: 3.16 µM | CC50 [5, 12]: > 100 µM | TGI ([5]; read-out: pTGI (converted)): 19.1 µM | GI50 (U-251): 2.82 µM | CC50 (U-251; [12]): 74.1 µM | TGI (U-251; read-out: pTGI (converted)): 9.33 µM | diameter of the inhibition zone (DIZ) (Escherichia coli): 11 mm | GI50 (SK-MEL-28): 4.17 µM | CC50 (SK-MEL-28; [12]): 45.7 µM | TGI (SK-MEL-28; read-out: pTGI (converted)): 15.5 µM | GI50 [6]: 2.75 µM | LC50 [6]: 95.5 µM | TGI ([6]; read-out: pTGI (converted)): 11 µM | GI50 (MDA-MB-231): 2.63 µM | LC50 (MDA-MB-231): > 100 µM | TGI (MDA-MB-231; read-out: pTGI (converted)): 4.79 µM | log K [7]: -0.65 | diameter of the inhibition zone (DIZ) (Klebsiella pneumoniae): 12 mm | GI50 (NCI-H23): 3.16 µM | CC50 (NCI-H23; [12]): > 100 µM | TGI (NCI-H23; read-out: pTGI (converted)): 9.33 µM | GI50 [8]: 2.57 µM | CC50 [8, 12]: > 100 µM | TGI ([8]; read-out: pTGI (converted)): 6.03 µM | GI50 (CAKI-1): 2.95 µM | LC50 (CAKI-1): > 100 µM | TGI (CAKI-1; read-out: pTGI (converted)): 14.8 µM | GI50 (NCI-H460): 0.537 µM | CC50 (NCI-H460; [12]): 8.71 µM | TGI (NCI-H460; read-out: pTGI (converted)): 2.4 µM | diameter of the inhibition zone (DIZ) (Pseudomonas aeruginosa): 9 mm | GI50 [9]: 2.69 µM | LC50 [9]: > 100 µM | TGI ([9]; read-out: pTGI (converted)): 12.6 µM | GI50 (SF-268): 3.16 µM | CC50 (SF-268; [12]): 66.1 µM | TGI (SF-268; read-out: pTGI (converted)): 10.7 µM | GI50 (HOP-62): 2.4 µM | CC50 (HOP-62; [12]): 18.2 µM | TGI (HOP-62; read-out: pTGI (converted)): 5.37 µM | GI50 [10]: 3.55 µM | CC50 [10, 12]: > 100 µM | TGI ([10]; read-out: pTGI (converted)): 16.6 µM | GI50 [11]: 2.57 µM | CC50 [11, 12]: 44.7 µM | TGI ([11]; read-out: pTGI (converted)): 10.2 µM | GI50 (M14): 4.17 µM | CC50 (M14; [12]): 63.1 µM | TGI (M14; read-out: pTGI (converted)): 15.5 µM
